Test results published in paper PMC9798170 (International Journal for Parasitology: Drugs and Drug …, 2022).
≈ marks a conversion by molar mass, not a printed value. Entries after “also recorded” stand apart in the source; their conditions may differ.

Assays:
P. falciparum 3D7 strain = settings: ref Hidayati et al., 2020; cited from earlier work
[1] = test system: succinate-cytochrome c (complex II-III activities); test: Counter assay succinate-cytochrome c activity, bovine heart mitochondria; type: biochemical; settings: read-out: IC50 of the sample against succinate-cytochrome c (complex II-III)
In short: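 Run as the NADH assay (phosphate buffer pH 7.4, 2 mM KCN) but with 100 µM cytochrome c and 25 µg/mL bovine heart mitochondria. Reaction started with 10 mM succinate, and cytochrome c reduction read at 550 nm, in quadruplicate. Test compound was serially diluted from 100 to 0.003 µM. DMSO was the 0% inhibition control and 5 µM ascochlorin the 100% inhibition control.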

[2] = test system: NADH-cytochrome c (complex I-III activities); test: Counter assay NADH-cytochrome c activity, bovine heart mitochondria; type: biochemical; settings: read-out: IC50 of the sample against succinate-cytochrome c (complex I-III)
[3] = test system: synchronized P. falciparum 3D7 strain; test: Impairment of P. falciparum intraerythrocytic stage development; type: cell-based, Plasmodium falciparum; settings: tested at IC50 concentration
In short: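 Parasites were sorbitol-synchronized (5% w/v) and set at 0.3% parasitemia in human O+ RBCs in RPMI-1640 with 10% human serum at 37 °C. Sampling was at 0, 24 and 48 h. Giemsa-stained thin smears were scored for stage by light microscopy at 1000×. Each concentration was run in duplicate on the same plate.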

[4] = test system: Plasmodium falciparum 3D7; test: In vitro antimalarial assay; type: cell-based; settings: P. falciparum 3D7, 48 h, microscopic assay; listed as Chloroquine diphosphate
In short: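 Test compound stock was 10 mg/mL in DMSO, diluted in RPMI-1640 to final 0.01–100 µg/mL. It was added to culture at ~1% parasitemia and 5% haematocrit in human O+ RBCs with 10% serum, then incubated 48 h at 37 °C. Parasitemia was counted per 1000 RBCs on 10% Giemsa smears. Inhibition was taken relative to the negative control, and IC50 came from a four-parameter logistic fit.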

[5] = test system: Plasmodium falciparum 3D7; test: Isobologram analysis, fixed-ratio combinations; type: cell-based; settings: fixed ratios 4:1, 3:2, 2:3, 1:4; 72 h
In short: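 Test compound was combined with atovaquone or chloroquine at fixed ratios 4:1, 3:2, 2:3 and 1:4, with 5:0 and 0:5 for single agents, in serial dilution. Synchronized rings at 0.3% parasitemia were incubated 72 h at 37 °C under 90% N2/5% CO2/5% O2, then read by PfLDH/diaphorase. IC50 was determined per mixture, and FIC = IC50 in mixture / IC50 alone.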

recombinant PfMQO = biological target: T1, recombinant PfMQO (Plasmodium falciparum, UniProt C6KT09); test: Recombinant PfMQO activity inhibition assay; type: biochemical; settings: recombinant PfMQO membrane fraction
T1 sequence (C6KT09 1-521): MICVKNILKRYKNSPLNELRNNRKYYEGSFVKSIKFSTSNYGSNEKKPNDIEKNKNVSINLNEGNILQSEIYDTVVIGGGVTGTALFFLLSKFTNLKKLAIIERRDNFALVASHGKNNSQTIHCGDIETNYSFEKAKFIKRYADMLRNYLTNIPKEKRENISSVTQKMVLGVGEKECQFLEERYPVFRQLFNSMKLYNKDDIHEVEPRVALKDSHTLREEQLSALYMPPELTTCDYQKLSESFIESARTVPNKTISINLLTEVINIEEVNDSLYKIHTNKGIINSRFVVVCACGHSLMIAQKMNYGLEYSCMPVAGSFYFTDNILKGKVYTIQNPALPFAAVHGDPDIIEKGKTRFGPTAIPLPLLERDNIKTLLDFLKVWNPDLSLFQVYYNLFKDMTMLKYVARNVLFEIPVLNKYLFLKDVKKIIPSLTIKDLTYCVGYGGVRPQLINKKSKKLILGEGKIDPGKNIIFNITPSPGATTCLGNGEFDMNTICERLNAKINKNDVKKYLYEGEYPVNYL
In short: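 PfMQO membrane fraction (3 µg/mL) was used in 50 mM HEPES-KOH pH 7.0 with 1 mM KCN, 25 µM decylubiquinone and 120 µM DCIP. Background was read for 5 min at 600 nm and 37 °C, then malate (400 mM stock) was added and activity recorded for 10 min. DMSO wells served as 0% and no-malate wells as 100%. Runs were in triplicate over test compound 0.001–100 µM, with four-parameter nonlinear fit.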

P. falciparum = P. falciparum growth; ref Widyawaruyanti et al., 2007; cited from earlier work

CC(C)=CCCC1(C)C=Cc2c(CCC(=O)c3ccc(O)cc3O)ccc(O)c2O1 (stereo not drawn) [1-(2,4-dihydroxyphenyl)-3-(8-hydroxy-2-methyl-2-(4-methyl-3-pentenyl)-2H-1-benzopyran-5-yl]-1-propanone]
IC50 (P. falciparum 3D7 strain): 1050 nM

CC(/C=C/[C@@]1(C)[C@H](C)CCC(=O)[C@@H]1C)=C\Cc1c(O)c(Cl)c(C)c(C=O)c1O [Ascochlorin]
IC50 [1]: 10 nM
IC50 [2]: 10 nM

Cc1c(-c2ccc(-c3ccccc3F)cc2)nc2ccc(F)cc2c1C(=O)O [Brequinar]
IC50 [1]: 22900 ± 1460 nM

CCN(CC)CCCC(C)Nc1ccnc2cc(Cl)ccc12 (stereo not drawn) [Chloroquine]
stage development after 24 h of incubation ([3]; 24 h): ring stage was still dominant
stage development after 48 h of incubation ([3]; 48 h): accumulation of trophozoite
IC50 [4]: 0.004 µg/mL (≈ 0.0125 µM)
interaction in combination with atovaquone (isobologram) [5]: antagonistic interactions; also recorded: antagonism

CC(C)=CCC/C(C)=C/CC/C(C)=C/Cc1c(O)c2ccccc2oc1=O [Ferulenol]
IC50 [1]: 170 ± 10 nM
IC50 [2]: 280 ± 80 nM
IC50 (recombinant PfMQO): 0.06 ± 0.01 µg/mL
IC50 (recombinant PfMQO; listed as ferulenol): 170 nM

C=C(C)[C@H]1Cc2c(ccc3c2O[C@@H]2COc4cc(OC)c(OC)cc4[C@@H]2C3=O)O1 [Rotenone]
IC50 [1]: 1860 ± 110 nM
IC50 [2]: 10 nM

Heteroflavanone C
IC50 (P. falciparum): 1 nM
